Experimental data taken from ChEMBL document CHEMBL4393661, “PRODRUGS FOR NITROREDUCTASE BASED CANCER THERAPY- 2: Novel amide/Ntr combinations targeting PC3 cancer cells” (Eur J Med Chem, 2019).

Columns and labels:
[1] = substrate: NC(=O)c1cc(N(CCCl)CCCl)c([N+](=O)[O-])cc1[N+](=O)[O-]; assay: (§1) Substrate activity at Escherichia coli nitroreductase nfsB assessed as Kcat using NADH as cofactor at […] in Tris-Cl buffer at pH 7.5 by spectrophotometric method
[2] = substrate: CS(=O)(=O)OCCN(CCBr)c1c(C(=O)NCCO)cc([N+](=O)[O-])cc1[N+](=O)[O-]; assay: as §1
[3] = substrate: NC(=O)c1cc(N2CC2)c([N+](=O)[O-])cc1[N+](=O)[O-]; assay: as §1
[4] = substrate: CS(=O)(=O)OCCN(CCBr)c1c(C(=O)NCCO)cc([N+](=O)[O-])cc1[N+](=O)[O-]; assay: (§2) Substrate activity at Escherichia coli nitroreductase nfsB assessed as Km using NADH as cofactor in Tris-Cl buffer at pH 7.5 by spectrophotometric method; assay type: ADME
[5] = substrate: NC(=O)c1cc(N2CC2)c([N+](=O)[O-])cc1[N+](=O)[O-]; assay: as §2; assay type: ADME
[6] = substrate: CCN(C(C)=O)c1cc([N+](=O)[O-])cc([N+](=O)[O-])c1; assay: (§3) Substrate activity at Staphylococcus saprophyticus nitroreductase assessed as Km using NADPH as cofactor in presence of Tris-Cl buffer at pH 7.5 by spectrophotometric method; assay type: ADME
Procedure, shortened: (§4)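 Michaelis–Menten parameters for recombinant Ssap-NtrB were measured spectrophotometrically at 25 °C in 25 mM Tris-Cl buffer pH 7.5 containing 5% DMSO as cosolvent.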

[7] = substrate: NC(=O)c1cc(N2CC2)c([N+](=O)[O-])cc1[N+](=O)[O-]; assay: as §3; assay type: ADME; procedure, shortened: as §4

B1: Oxygen-insensitive NAD(P)H nitroreductase (Escherichia coli K-12), P38489 (protein)
chain: MDIISVALKRHSTKAFDASKKLTPEQAEQIKTLLQYSPSSTNSQPWHFIVASTEEGKARVAKSAAGNYVFNERKMLDASHVVVFCAKTAMDDVWLKLVVDQEDADGRFATPEAKAANDKGRKFFADMHRKDLHDDAEWMAKQVYLNVGNFLLGVAALGLDAVPIEGFDAAILDAEFGLKEKGYTSLVVVPVGHHSVEDFNATLPKSRLPQNITLTEV
kcat [1]: 26.4 s⁻¹
kcat [2]: 60 s⁻¹
kcat [3]: 62 s⁻¹

B2: Oxygen-insensitive NAD(P)H nitroreductase (Escherichia coli K-12) (protein)
chain: MDIISVALKRHSTKAFDASKKLTPEQAEQIKTLLQYSPSSTNSQPWHFIVASTEEGKARVAKSAAGNYVFNERKMLDASHVVVFCAKTAMDDVWLKLVVDQEDADGRFATPEAKAANDKGRKFFADMHRKDLHDDAEWMAKQVYLNVGNFLLGVAALGLDAVPIEGFDAAILDAEFGLKEKGYTSLVVVPVGHHSVEDFNATLPKSRLPQNITLTEV
Km [4]: 4.5 mM
kcat/Km [4]: 13000 M⁻¹ s⁻¹
Km [5]: 11 mM
kcat/Km [5]: 5600 M⁻¹ s⁻¹

B3: Putative nitroreductase (Staphylococcus saprophyticus subsp. saprophyticus ATCC 15305 = NCTC 7292) (protein)
chain: MINNNFEEILMNRKSVKVFDEQVKIPKAEMDEMIKKATTAPSSVNMQPWRFLVVESDEGKDTLRPLIRFNTRQNDSSAAMVVIFGDMKSQTNAEEIYGNAVKHDLMPEEVKQEMLKKVIPLYDNAPKEQMNDIVKIDSSLAAMQFMLVAKAHGYDTNPIGGFESDQIADAFGIDSERYVPVLIVAIGKAKNPAHGSYRLPTETVTKYV
Km [6]: 96.9 µM
Km [7]: 1070 µM
kcat [7]: 2.26 s⁻¹
kcat/Km [7]: 2120 M⁻¹ s⁻¹
